Measurements reported in ChEMBL document CHEMBL1138326, “Structure-based design, synthesis, and biological evaluation of indomethacin derivatives as cyclooxygenase-2 inhibiting nitric oxide donors” (J Med Chem, 2007).
Active and inactive are the calls of the source. The calls are words filed in the database; no cut-off is given here.

Assays:
[1] = molecular target: T1, Prostaglandin G/H synthase 1 (Homo sapiens, UniProt P23219); assay: Inhibition of COX1 in human whole blood assessed as effect on A23187-induced thromboxane B2 production at 30 uM relative to control; values are per cent of control
[2] = molecular target: T1, Prostaglandin G/H synthase 1; assay: Inhibition of COX1 in human whole blood assessed as effect on A23187-induced thromboxane B2 production at 3 uM relative to control; values are per cent of control
[3] = test system: Rattus norvegicus; assay: Antiinflammatory activity against Sprague-Dawley rat carrageenan air-pouch model assessed as reduction of prostaglandin E2 at 45 umol/kg, po; type: functional; parameters: scale not given: the % may be the effect or the level left
In short: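 Air pouches raised by sc injection of 20 mL sterile air (day -6) plus 10 mL on day -3; rats fasted 18 h. Compound suspended in 0.5% methocel given orally 1 h before intrapouch carrageenan (1 mL of 1.0% in saline). Exudate collected 4 h later after PBS/heparin lavage; PGE2 by enzyme immunoassay. Means ± SEM, n = 6–22; ANOVA with Dunnett's test vs vehicle.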

[4] = molecular target: T1, Prostaglandin G/H synthase 1; assay: Inhibition of COX1 in human whole blood assessed as effect on A23187-induced thromboxane B2 production; type: tissue-based
[5] = molecular target: T2, Prostaglandin G/H synthase 2 (Homo sapiens) (UniProt P35354); assay: Inhibition of COX2 in human whole blood assessed as effect on LPS-induced thromboxane B2 production at 30 uM relative to control; values are per cent of control
T2 sequence (whole entry): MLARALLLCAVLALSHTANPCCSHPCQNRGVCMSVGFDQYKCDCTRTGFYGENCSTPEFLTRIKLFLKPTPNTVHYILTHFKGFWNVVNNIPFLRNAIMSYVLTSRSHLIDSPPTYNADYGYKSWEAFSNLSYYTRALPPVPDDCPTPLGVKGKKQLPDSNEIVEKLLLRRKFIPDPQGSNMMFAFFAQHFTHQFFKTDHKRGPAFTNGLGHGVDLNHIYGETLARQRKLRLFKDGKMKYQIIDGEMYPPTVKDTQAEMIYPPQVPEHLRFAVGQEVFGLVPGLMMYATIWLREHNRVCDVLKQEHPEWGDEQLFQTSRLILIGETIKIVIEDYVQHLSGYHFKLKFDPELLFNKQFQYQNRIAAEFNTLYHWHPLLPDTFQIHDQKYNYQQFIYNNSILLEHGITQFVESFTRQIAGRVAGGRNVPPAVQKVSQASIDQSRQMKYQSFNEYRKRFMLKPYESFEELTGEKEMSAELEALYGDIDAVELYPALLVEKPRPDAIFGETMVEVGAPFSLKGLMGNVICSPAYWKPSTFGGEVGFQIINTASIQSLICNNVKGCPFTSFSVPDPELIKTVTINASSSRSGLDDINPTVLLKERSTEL

[6] = test system: Rattus norvegicus; assay: Gastric sparing effect in Sprague-Dawley rat assessed as reduction of aspirin-induced gastric damage at 45 umol/kg, po; type: ADME, organism-based, Stomach; parameters: scale not given: the % may be the effect or the level left; details: in vivo
In short: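 Aspirin (25 mg/kg, in 1.0% methocel) gavaged at 1.0 mL/kg; test compound in 0.5% methocel gavaged 2 min later. Rats killed after 3 h and stomachs scored as summed hemorrhagic lesion lengths. Six groups, 3–11 rats each; ANOVA with Newman-Keuls test.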

[7] = test system: Rattus norvegicus; assay: Antiinflammatory activity against intrapouch dosed Sprague-Dawley rat carrageenan air-pouch model assessed as reduction of prostaglandin E2 at 45 umol/kg; type: functional; parameters: scale not given: the % may be the effect or the level left
In short: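 Air pouch made with 20 mL sterile air sc on day -6 and 10 mL more on day -3; rats fasted 18 h. Compound in 0.5% methocel injected into the pouch 1 h before carrageenan (1 mL of 1.0% in saline). After 4 h, exudate recovered with PBS/heparin and assayed for PGE2 by enzyme immunoassay.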

[8] = molecular target: T1, Prostaglandin G/H synthase 1; assay: Inhibition of COX1 in human whole blood assessed as effect on A23187-induced thromboxane B2 production at 100 uM relative to control; values are per cent of control
[9] = test system: Rattus norvegicus; assay: Toxicity in Sprague-Dawley rat assessed as reduction of gastric lesion score at 45 umol/kg, po; type: organism-based, Stomach; parameters: scale not given: the % may be the effect or the level left; details: in vivo
In short: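 Rats fasted 18 h; compound homogenized in 0.5% methocel and gavaged at 1 mL/kg. Killed 3 h after dosing. Stomach opened along the greater curvature and photographed. Hemorrhagic lesion lengths scored blind and summed as the total lesion score. Means ± SEM, 4–12 animals; ANOVA with Dunnett's test.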

[10] = molecular target: T1, Prostaglandin G/H synthase 1; assay: Inhibition of COX1 in human whole blood assessed as effect on A23187-induced thromboxane B2 production at 10 uM relative to control; values are per cent of control
[11] = molecular target: T1, Prostaglandin G/H synthase 1; assay: Inhibition of COX1 in human whole blood assessed as effect on A23187-induced thromboxane B2 production at 1 uM relative to control; values are per cent of control
[12] = test system: Rattus norvegicus; assay: Increase in nitrite plus nitrate levels in Sprague-Dawley rat at 45 umol/kg, po; type: functional, organism-based
In short: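 Plasma taken by cardiac puncture 4 h after oral dosing (0.5% methylcellulose vehicle), at the end of the air-pouch experiment. Total NOx (nitrite plus nitrate) measured with a fluorometric kit. Means ± SEM, n = 3; ANOVA with Dunnett's test vs vehicle.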

[13] = species on record: Homo sapiens; assay: Selectivity for human COX2 over human COX1
[14] = molecular target: T2, Prostaglandin G/H synthase 2 (Homo sapiens); assay: Inhibition of COX2 in human whole blood assessed as effect on LPS-induced thromboxane B2 production at 100 uM relative to control; values are per cent of control

T1 sequence (P23219 whole entry): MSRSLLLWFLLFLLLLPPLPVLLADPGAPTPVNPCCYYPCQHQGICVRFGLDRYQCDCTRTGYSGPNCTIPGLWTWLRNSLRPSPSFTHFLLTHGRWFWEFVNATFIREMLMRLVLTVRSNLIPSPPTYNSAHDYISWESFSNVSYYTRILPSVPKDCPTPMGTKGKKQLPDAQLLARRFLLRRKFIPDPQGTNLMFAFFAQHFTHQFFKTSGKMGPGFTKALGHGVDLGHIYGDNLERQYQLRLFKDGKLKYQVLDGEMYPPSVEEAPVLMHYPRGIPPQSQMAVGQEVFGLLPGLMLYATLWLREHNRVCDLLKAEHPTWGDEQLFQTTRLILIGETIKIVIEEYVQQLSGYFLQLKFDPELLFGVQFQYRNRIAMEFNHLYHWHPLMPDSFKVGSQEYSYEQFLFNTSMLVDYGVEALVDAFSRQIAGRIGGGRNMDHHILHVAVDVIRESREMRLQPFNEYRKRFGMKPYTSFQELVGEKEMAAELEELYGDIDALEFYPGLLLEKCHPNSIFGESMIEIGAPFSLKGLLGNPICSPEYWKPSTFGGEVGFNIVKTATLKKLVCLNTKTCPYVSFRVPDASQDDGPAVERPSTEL

residual activity [1] [%]	residual activity [2] [%]	IC50 [4] [µM]	residual activity [5] [%]	residual activity [8] [%]	residual activity [10] [%]	residual activity [11] [%]	Ratio IC50 [13]	residual activity [14] [%]	Compound	Activity [3] [%]	Activity [6] [%]	Activity [7] [%]	Activity [9] [%]	Activity [12]
7	65	6	1	0	31	77	5		COc1ccc2c(c1)c(CC(=O)NCCCO[N+](=O)[O-])c(C)n2C(=O)c1ccc(Cl)cc1	71	85	99	98	Active
11	46	3.3	0	6	37	91			COc1ccc2c(c1)c(CC(=O)NCCCO)c(C)n2C(=O)c1ccc(Cl)cc1	85		97	98	
41	72	15.9	3	13	70	98		0	COc1cc2c(CC(=O)NCCCO[N+](=O)[O-])c(C)n(C(=O)c3ccc(Cl)cc3)c2cc1Cl					
